Wee1 degr inh = Wee1 degradation inhibitors, primary screen, cell-based, HeLa, Wee1K328M-luciferase, luminescence; reporter increase, % at 5 µM; AID 1321, 2008; Wee1-like protein kinase (Homo sapiens), P30291; HeLa Luc-Wee1K328M stability; 100% = proteasome inhibitor MG132 effect; 1.2% of 220,000 active;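 active means activation above the mean of all tested compounds plus 3 SD, set per screening run, cut at about 8.8% in these data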;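 further: cells exposed to compound for 20 h before luminescence read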
FLuc stim CS = FLuc activators, initial screening, artefact control for FLuc-dependent activation tests, biochemical, ATPlite luminescence; 200,000 tested, under 10 active; ATPlite luciferase biochemical, 10 min; 0 = ATP-free wells, 1 = DMSO control; AID 1027, 2008; activation factor at 10 µM;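 active means luciferase activation factor, scaled between plate controls, of at least 2 with compound at 10 µM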
Target sequence (P08659 whole entry, looked up): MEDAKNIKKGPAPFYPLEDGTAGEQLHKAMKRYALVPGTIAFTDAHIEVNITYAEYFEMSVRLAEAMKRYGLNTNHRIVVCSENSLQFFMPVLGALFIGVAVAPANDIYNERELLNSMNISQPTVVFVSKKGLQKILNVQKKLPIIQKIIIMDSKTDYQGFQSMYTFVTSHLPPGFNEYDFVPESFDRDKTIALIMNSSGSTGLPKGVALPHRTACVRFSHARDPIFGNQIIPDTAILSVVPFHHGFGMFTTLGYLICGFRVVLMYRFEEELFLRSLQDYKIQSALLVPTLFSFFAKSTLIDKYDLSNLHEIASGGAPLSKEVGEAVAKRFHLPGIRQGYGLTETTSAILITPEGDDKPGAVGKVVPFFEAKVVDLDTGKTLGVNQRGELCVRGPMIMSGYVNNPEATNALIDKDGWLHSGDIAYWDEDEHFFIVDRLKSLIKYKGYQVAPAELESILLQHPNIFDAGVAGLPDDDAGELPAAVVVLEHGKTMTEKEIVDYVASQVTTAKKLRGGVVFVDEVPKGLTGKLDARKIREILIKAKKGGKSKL
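System: luciferase plus luciferin reagent, cell-free; medium: PBS as buffer for the ATP substrate; dosing: test compounds dosed from 2 mM stocks in 100% DMSO; timing: 10 min post-reagent at room temperature; measured by: luminescence measurement of luciferase light output; evaluation: luciferase activation, seen as luminescence increase over controls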
FLuc inhib CS = firefly luciferase enzyme inhibitors, primary screen, artefact control for luciferase-based inhibitor screens, biochemical, luminescence, ATPLite | inhibition, % at 10 µM | 1.5% of 200,000 active | Luciferin 4-monooxygenase (Photinus pyralis), P08659 | 10 min;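 active means inhibition above about 50% when tested at 10 µM, limit read from the data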
PKD1 inh = inhibitors of human PKD1 kinase, biochemical, fluorescence polarization | PKD1 kinase fluorescence polarization assay | Serine/threonine-protein kinase D1 (Homo sapiens), Q15139 | inhibition, % (test concentration not listed) | AID 797, 2007 | 0.056% of 200,000 active; in the data active means inhibition above about 50%
PPC-1+TRAIL kill = compounds killing PPC-1 cancer cells with TRAIL present, primary screen, TRAIL potentiator project, ATPLite luminescence, uHTS; PPC-1 cells + TRAIL, ATPLite viability luminescence; cell killing (% activity), % at 4 µM or 5 µM; 0.41% of 220,000 active;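 active means cell killing above 50% in the first pass at 4 µM, then a duplicate retest at 5 µM averaging 50% or more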
C8 TRAIL sens = viability loss with TRAIL in NB7+C8 cells, primary screen, TRAIL sensitizer project, cell-based, ATPlite luminescence; inhibition (viability loss, TRAIL sensitization), % at 10 µM; 1% of 360,000 active;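 active means compounds causing at least 50% loss of cell viability in the single-dose screen, relative to plate controls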
Hits are given with their value; - = inactive; . = no result shown. In the library only some 2.2% were active in any assay of this set; here they are far more common.

SMILES | Wee1 degr inh | FLuc stim CS | FLuc inhib CS | PKD1 inh | PPC-1+TRAIL kill | C8 TRAIL sens
Cc1cccc(NC(=S)NNC(=O)c2csc(C)c2)c1 | - | - | 56.8 | - | - | -
CCOC(=O)Nc1ccc2c(c1)C(=NO)c1ccccc1-2 | . | . | . | . | . | -
Cc1ccccc1/C=C\c1nc2ccccc2c(=O)[nH]1 | - | - | 56 | - | - | -
COc1ccc(/C=N/Nc2ccc(C(=O)O)cc2)c(OC)c1OC | . | . | . | . | . | -
O=C(Cc1ccc(NC(=O)C2CCCN(C(=O)C3CCC3)C2)cc1)Nc1cccc(C(=O)N2CCCCC2)c1 (configuration not stated) | . | . | . | . | . | -
CN1C[C@@H]2[C@@H]3C(=O)N(Cc4ccccc4)C(=O)[C@@H]3[C@](Cc3ccccc3)(C1=O)N2C(=O)c1ccc(C(C)(C)C)cc1 | . | . | . | . | . | 65
CSc1ccc(/C=N/NC(=O)c2ccc(O)cc2)cc1 | - | - | 71 | - | - | -
NC(=O)c1ccc(NC(=O)Cn2c(=O)n(-c3ccccc3)c(=O)c3oc4ccccc4c32)cc1 | 9.9 | - | - | - | - | -
CCOc1ccc2nc(N(CCN(CC)CC)C(=O)c3cccc([N+](=O)[O-])c3)sc2c1 | - | - | - | - | - | -
COC(=O)Cc1ccc(NC(=S)N2CCCCC2C)cc1 (configuration not stated) | - | - | 83 | - | - | -
N#Cc1cccc(NCC(=O)Nc2ccc3c(c2)OCCO3)c1 | - | - | 65 | - | - | -
COc1cccc(/C=N/NC(=O)c2ccccc2NC(=O)c2ccco2)c1OC | - | . | . | . | - | -
Cc1ccccc1NC(=O)c1cc2ccccn2n1 | - | . | . | . | - | -
COc1ccc2nc(NC(=O)c3cccs3)sc2c1 | 9.5 | . | . | . | - | -
O=C(NCc1csc(-c2cccs2)n1)C1CCC1 | - | . | . | . | - | -
Fc1cccc2sc(Nc3nnc(-c4ccccc4)o3)nc12 | - | - | 77 | - | - | 53
CN=c1scc(-c2ccccc2F)n1/N=C(\C)c1cccnc1 | - | - | 73 | - | - | 63
C#CCN1C(=O)S/C(=C/c2cc(C)n(CC)c2C)C1=O | - | - | - | - | - | -
Cc1ccc2nc(-c3ccc(NC(=O)CSc4nc(N)cc(=O)[nH]4)cc3)sc2c1 | 10.7 | . | . | . | - | -
